≈ marks a conversion by molar mass, not a printed value.
Columns and labels:
RAW 264.7 cells [1] = test: MTT assay, LPS-induced inflammation in RAW 264.7; type: cell-based, murine; details: RAW 264.7, pre-treatment 100 μM and 200 μM, then LPS; Fig. 4
Outline: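 Mouse RAW 264.7 macrophages kept in high-glucose DMEM with 10% heat-inactivated FBS and 1% penicillin–streptomycin at 37 °C, 5% CO2. Cells seeded at 5 × 10^5 cells per mL, pretreated 1 h with test compound (100 or 200 μM), then stimulated with […] for 24 h. Medium replaced; 0.5 mg mL−1 MTT for 3 h; formazan dissolved in DMSO; OD read at 540 nm. Percent inflammation derived by subtracting percent viability relative to control.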

Escherichia coli = test: In vitro antibacterial MIC determination; type: cell-based
Outline: (§1)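 Bacteria grown on nutrient agar, subcultured to log phase in nutrient broth, then diluted in sterile saline to about 10^5–10^6 CFU mL−1. Test compounds diluted in acetone, DMSO or diethyl ether (ether preferred). Saturated disks placed on spread-plated inoculum and incubated at 37 °C for 24 h. MIC determined across different compound concentrations, with streptomycin as standard.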

Staphylococcus aureus = test: In vitro antibacterial MIC determination; type: cell-based
Outline: as §1

Rhizopus arrhizus = test: In vitro antifungal MIC, poison plate technique; type: cell-based
Pseudomonas aeruginosa = test: In vitro antibacterial MIC determination; type: cell-based
Outline: as §1

Aspergillus flavus = test: In vitro antifungal MIC, poison plate technique; type: cell-based
COX-1 = biological target: T1, COX-1 (Ovis aries, UniProt P05979); test: Colorimetric COX; type: biochemical, ovine; details: read-out: % inhibition of COX, COX-1
T1 sequence (P05979 25-600): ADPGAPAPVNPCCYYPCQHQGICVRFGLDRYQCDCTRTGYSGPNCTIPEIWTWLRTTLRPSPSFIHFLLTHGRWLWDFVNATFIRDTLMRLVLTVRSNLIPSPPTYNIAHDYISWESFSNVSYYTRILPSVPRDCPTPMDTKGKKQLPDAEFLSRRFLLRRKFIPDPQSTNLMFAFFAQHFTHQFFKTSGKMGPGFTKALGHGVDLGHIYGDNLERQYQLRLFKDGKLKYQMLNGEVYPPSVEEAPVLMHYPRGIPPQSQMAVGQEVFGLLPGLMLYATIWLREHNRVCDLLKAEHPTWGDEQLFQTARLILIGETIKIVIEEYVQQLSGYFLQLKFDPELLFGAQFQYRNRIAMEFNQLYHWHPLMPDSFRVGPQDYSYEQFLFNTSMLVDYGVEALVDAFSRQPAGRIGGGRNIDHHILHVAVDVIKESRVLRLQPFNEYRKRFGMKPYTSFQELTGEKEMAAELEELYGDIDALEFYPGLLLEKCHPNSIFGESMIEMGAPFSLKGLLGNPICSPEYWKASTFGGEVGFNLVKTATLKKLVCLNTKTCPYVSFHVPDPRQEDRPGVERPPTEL

Aspergillus niger = test: In vitro antifungal MIC, poison plate technique; type: cell-based
Bacillus subtillis = test: In vitro antibacterial MIC determination; type: cell-based
Outline: as §1

COX-2 = biological target: T2, COX-2 (Ovis aries, UniProt P79208); test: Colorimetric COX; type: biochemical, ovine; details: read-out: % inhibition of COX, COX-2
T2 sequence (P79208 17-603): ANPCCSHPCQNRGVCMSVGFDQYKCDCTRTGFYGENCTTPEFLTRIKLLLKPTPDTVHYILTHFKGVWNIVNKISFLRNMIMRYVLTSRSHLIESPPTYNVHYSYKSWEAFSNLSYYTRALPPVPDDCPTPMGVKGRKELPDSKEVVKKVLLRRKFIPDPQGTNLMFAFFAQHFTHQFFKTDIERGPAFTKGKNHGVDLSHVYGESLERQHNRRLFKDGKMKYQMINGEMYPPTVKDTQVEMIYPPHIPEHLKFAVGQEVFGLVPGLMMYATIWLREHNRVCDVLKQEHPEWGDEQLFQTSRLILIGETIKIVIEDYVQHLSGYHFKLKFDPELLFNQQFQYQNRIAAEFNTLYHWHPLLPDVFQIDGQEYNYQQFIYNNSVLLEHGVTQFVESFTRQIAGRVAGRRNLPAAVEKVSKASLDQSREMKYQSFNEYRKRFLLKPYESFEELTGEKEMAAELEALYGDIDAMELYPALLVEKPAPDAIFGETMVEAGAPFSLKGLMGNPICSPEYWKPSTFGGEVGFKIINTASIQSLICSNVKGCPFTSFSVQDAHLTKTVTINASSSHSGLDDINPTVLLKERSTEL

[2] = system: cotton pellet induced granuloma; test: Cotton pellets induced granuloma assay; type: in vivo; details: rat, 100 mg kg^−1 p.o. for 8 d, mean ± SEM
Outline: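 Two sterile 10 mg cotton pellets implanted ventrally in rats, six per group. […] On day 9 rats were killed under excess ether. Pellets were freed of tissue and weighed wet, then dried at 55 °C for 6 h or to constant weight. Granuloma equals dry weight minus cotton weight. Mean ± SEM.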

[3] = system: carrageenan-induced paw edema; test: Carrageenan induced hind paw edema assay; type: in vivo; details: rat, 100 mg kg^−1 p.o., mean ± SEM
Outline: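 Rats, six per group, acclimatized one week (25 ± 2 °C, 12 h light/dark, standard pellets, water ad libitum). […] Paw volume measured by plethysmometer displacement to the lateral malleolus at 1, 3 and 6 h. Mean ± SEM.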

RAW 264.7 cells [4] = test: Nitrite; type: cell-based, murine; details: RAW 264.7, 100 μM and 200 μM pre-treatment; Fig. 5
Outline: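 RAW 264.7 cells (1 × 10^6) seeded in flasks and left to adhere overnight. Pretreated 1 h with test compound (100 or 200 μM), then 100 μM LPS for 24 h at 37 °C, 5% CO2. Supernatant mixed with an equal volume of Griess reagent (0.1% naphthylethylenediamine and 1% sulfanilamide, 1:1, in 5% phosphoric acid) for 10 min in the dark at room temperature; A540 read. Nitrite quantified from a NaNO2 standard curve (0.1–6.25 μM), expressed as μmol NO2−/mg protein. Triplicates.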

Q: How did the “anti-inflammatory activity against LPS induced cell death / inflammation (MTT)” value (RAW 264.7 cells [1]) turn out when `O=S(=O)(NC[C@@H](O)[C@@H]1CCc2cc(F)ccc2O1)c1ccc(F)cc1F` [Compound 8f, N-((R)-2-((S)-6-Fluorochroman-2-yl)-2-hydroxyethyl)-2,4-difluorobenzenesulfonamide] was run?
A: strong anti-inflammatory activity

Q: What about the MIC (Escherichia coli) of the same compound?
A: 24.1 ± 1.02 µg/mL (≈ 62.1 µM)

Q: What about the MIC (Staphylococcus aureus) of the same compound?
A: 19.9 ± 0.66 µg/mL (≈ 51.3 µM)

Q: And the MIC (Rhizopus arrhizus)?
A: 19 ± 0.2 µg/mL (≈ 49.2 µM)

Q: And the MIC (Pseudomonas aeruginosa)?
A: 26.8 ± 0.55 µg/mL (≈ 69.3 µM)

Q: What about the MIC (Aspergillus flavus) of the same compound?
A: 16.2 ± 0.82 µg/mL (≈ 41.8 µM)

Q: What about the inhibition at 100 µM (COX-1) of the same compound?
A: 33.9 ± 1.06%

Q: What about the inhibition at 200 µM (COX-1) of the same compound?
A: 73.85 ± 0.54%

Q: What about the MIC (Aspergillus niger) of the same compound?
A: 15.7 ± 0.69 µg/mL (≈ 40.4 µM)

Q: What about the MIC (Bacillus subtillis) of the same compound?
A: 16.2 ± 0.94 µg/mL (≈ 41.9 µM)

Q: And the inhibition at 100 µM (COX-2)?
A: 28.7 ± 0.07%

Q: And the inhibition at 200 µM (COX-2)?
A: 52.1 ± 0.78%

Q: And the “Weight, Dry (cotton pellet)” value [2]?
A: 70.66 ± 2.33 mg

Q: And the “Weight, Wet (cotton pellet)” value [2]?
A: 139.82 ± 2.42 mg

Q: And the Paw volume ([3]; 1 h after carrageenan)?
A: 0.62 ± 0.10 mL

Q: What about the Paw volume ([3]; 3 h after carrageenan) of the same compound?
A: 0.86 ± 0.32 mL

Q: What about the Paw volume ([3]; 6 h after carrageenan) of the same compound?
A: 1.10 ± 0.13 mL

Q: What about the “inhibition of LPS-induced NO production” value (RAW 264.7 cells [4]) of the same compound?
A: strong inhibition

Q: With `O=S(=O)(NC[C@@H](O)[C@@H]1CCc2cc(F)ccc2O1)c1cccc(C(F)(F)F)c1` [Compound 8e, N-((R)-2-((S)-6-Fluorochroman-2-yl)-2-hydroxyethyl)-3-(trifluoromethyl)benzenesulfonamide] as the compound, how does the “anti-inflammatory activity against LPS induced cell death / inflammation (MTT)” value (RAW 264.7 cells [1]) read?
A: strong anti-inflammatory activity

Q: What about the MIC (Escherichia coli) of the same compound?
A: 26.3 ± 0.28 µg/mL (≈ 62.6 µM)

Q: What about the MIC (Staphylococcus aureus) of the same compound?
A: 20.4 ± 0.62 µg/mL (≈ 48.7 µM)

Q: What about the MIC (Rhizopus arrhizus) of the same compound?
A: 16.6 ± 0.52 µg/mL (≈ 39.7 µM)

Q: What about the MIC (Pseudomonas aeruginosa) of the same compound?
A: 26.7 ± 0.88 µg/mL (≈ 63.7 µM)

Q: And the MIC (Aspergillus flavus)?
A: 14.1 ± 0.55 µg/mL (≈ 33.6 µM)

Q: What about the inhibition at 100 µM (COX-1) of the same compound?
A: 48.4 ± 0.84%

Q: What about the inhibition at 200 µM (COX-1) of the same compound?
A: 71.55 ± 0.15%

Q: And the MIC (Aspergillus niger)?
A: 11.7 ± 0.35 µg/mL (≈ 27.9 µM)

Q: What about the MIC (Bacillus subtillis) of the same compound?
A: 19.7 ± 0.36 µg/mL (≈ 46.9 µM)

Q: What about the inhibition at 100 µM (COX-2) of the same compound?
A: 35.55 ± 0.22%

Q: What about the inhibition at 200 µM (COX-2) of the same compound?
A: 57.72 ± 0.36%

Q: And the “Weight, Dry (cotton pellet)” value [2]?
A: 76.45 ± 1.95 mg

Q: What about the “Weight, Wet (cotton pellet)” value [2] of the same compound?
A: 152.40 ± 1.57 mg

Q: And the Paw volume ([3]; 1 h after carrageenan)?
A: 0.68 ± 0.96 mL

Q: What about the Paw volume ([3]; 3 h after carrageenan) of the same compound?
A: 0.74 ± 0.29 mL

Q: What about the Paw volume ([3]; 6 h after carrageenan) of the same compound?
A: 1.19 ± 0.65 mL

Q: And the “inhibition of LPS-induced NO production” value (RAW 264.7 cells [4])?
A: strong inhibition

From article PMC8694313 (RSC Advances, 2021)
